Calls of active or inactive are those of the source. No cut-off for these calls is given here.
Key:
[1] = Selectivity index, ratio of TC50 for african green monkey (Cercopithecus aethiops) Vero cells to IC50 for Plasmodium falciparum W2; assay type: toxicity, cell-based
Aspergillus fumigatus = experiment: Antifungal activity against Aspergillus fumigatus ATCC 90906 by modified CLSI/NCCLS method; assay type: functional, organism-based
Cryptococcus neoformans = experiment: Antifungal activity against Cryptococcus neoformans ATCC 90113 by modified CLSI/NCCLS method; assay type: functional, organism-based
Plasmodium falciparum [2] = experiment: Antiplasmodial activity against Plasmodium falciparum W2 infected in RBCs by parasitic LDH release assay; assay type: functional, organism-based
Method in brief: (§1)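 Infected erythrocytes at 2% parasitemia and 2% hematocrit, in RPMI 1640 with 10% human serum and amikacin 60 μg/mL, were exposed to serial dilutions under N2/O2/CO2 (90:5:5) at 37°C for 72 h. LDH was read with Malstat reagent (30 min), then NBT/PES in the dark (60 min), stopped with 5% acetic acid, at 650 nm. IC50 came from percent growth dose-response curves.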

Candida albicans = experiment: Antifungal activity against Candida albicans ATCC 90028 by modified CLSI/NCCLS method; assay type: functional, organism-based
[3] = Selectivity index, ratio of TC50 for african green monkey (Cercopithecus aethiops) Vero cells to IC50 for Plasmodium falciparum D6; assay type: toxicity, cell-based
[4] = system: Mycobacterium intracellulare; experiment: Antibacterial activity against Mycobacterium intracellular ATCC 23068 by Franzblau method; assay type: functional, organism-based
Plasmodium falciparum [5] = experiment: Antiplasmodial activity against Plasmodium falciparum D6 infected in RBCs by parasitic LDH release assay; assay type: functional, organism-based; method in brief: as §1
Staphylococcus aureus = experiment: Antibacterial activity against methicillin-resistant Staphylococcus aureus ATCC 43300 by modified CLSI/NCCLS method; assay type: functional, organism-based
[6] = Toxicity against african green monkey Vero cells; assay type: cell-based; conditions: chlorocebus sabaeus
Method in brief: (§2)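 Cells seeded at 25,000 per well and incubated 24 h, then exposed to samples for 48 h. Viable cells were counted by neutral red, with DMSO as vehicle control. IC50 or TC50 values were derived from logarithmic plots of growth inhibition versus concentration.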

Leishmania donovani = experiment: Antileishmanial activity against Leishmania donovani promastigotes after 48 hrs by alamar blue assay; assay type: functional, organism-based
Pichia kudriavzevii = experiment: Antifungal activity against Candida krusei ATCC 6258 by modified CLSI/NCCLS method; assay type: functional, organism-based; conditions: Pichia kudriavzevii, ATCC 6258; read-out: IC50
Nakaseomyces glabratus = experiment: Antifungal activity against Candida glabrata ATCC 90030 by modified CLSI/NCCLS method; assay type: functional, organism-based
SK-OV-3 = experiment: Cytotoxicity against human SKOV3 cells after 48 hrs by neutral red assay; assay type: functional, cell-based; conditions: sk-ov-3; method in brief: as §2
BT-549 = experiment: Cytotoxicity against human BT549 cells after 48 hrs by neutral red assay; assay type: functional, cell-based; method in brief: as §2
SK-MEL = experiment: Cytotoxicity against human SK-MEL cells after 48 hrs by neutral red assay; assay type: functional, cell-based; method in brief: as §2
[7] = Toxicity against african green monkey Vero cells after 48 hrs by neutral red assay; assay type: cell-based; conditions: chlorocebus sabaeus, Vero cells; read-out: TC50; method in brief: as §2
[8] = Toxicity against pig LLC-PK11 cells after 48 hrs by neutral red assay; assay type: cell-based, Sus scrofa; conditions: for CC50 at 48 h: LLC-PK11 cells, read-out: TC50; for TC50: llc-pk11, 48 h; method in brief: as §2
KB = experiment: Cytotoxicity against human KB cells after 48 hrs by neutral red assay; assay type: functional, cell-based; conditions: Homo sapiens, KB, 48 h; read-out: IC50; method in brief: as §2
Escherichia coli = experiment: Antibacterial activity against Escherichia coli ATCC 35218 by modified CLSI/NCCLS method; assay type: functional, organism-based
Pseudomonas aeruginosa = experiment: Antibacterial activity against Pseudomonas aeruginosa ATCC 27853 by modified CLSI/NCCLS method; assay type: functional, organism-based
[9] = Candida albicans, ATCC 90028, read-out: IC50
[10] = Leishmania donovani, 48 h, read-out: IC50
[11] = Mycobacterium intracellulare, ATCC 23068, read-out: IC50
[12] = Aspergillus fumigatus, ATCC 90906, read-out: IC50
[13] = Homo sapiens, BT-549, 48 h, read-out: IC50
[14] = Homo sapiens, SK-MEL, 48 h, read-out: IC50

SMILES | selectivity ratio [1] | IC50 (Aspergillus fumigatus) | IC50 (Cryptococcus neoformans) [nM] | IC50 (Plasmodium falciparum [2]) [nM] | IC50 (Candida albicans; [9]) [nM] | selectivity ratio [3] | IC50 [4] | IC50 (Plasmodium falciparum [5]) [nM] | IC50 (Staphylococcus aureus) | CC50 [6] [nM] | IC90 (Leishmania donovani) | IC50 (Leishmania donovani; [10]) [nM] | IC50 (Pichia kudriavzevii) [nM] | IC50 (Nakaseomyces glabratus) | IC90 (Leishmania donovani; Leishmania donovani, 48 h) [nM] | IC50 (SK-OV-3) | CC50 at 48 h [7] [nM] | IC50 (KB) [nM] | further results
C[C@H]1[C@@H](O)O[C@@H]2O[C@@]3(C)CC[C@H]4[C@H](C)CC[C@@H]1[C@@]24OO3 [ARTENIMOL] | 100 | Not Active | 280 | 14.1 | 880 | 95 | Not Active | 14.8 | Not Active | 1410 | inactive | 87900 | 28100 | Not Active |  |  |  |  | 
C[C@@H]1CC[C@H]2[C@@H](C)C(=O)O[C@@H]3O[C@@]4(C)CC[C@@H]1[C@]32OO4 [ARTEMISININ] | > 40 | Not Active | 250 | 42.5 |  | > 51 | Not Active | 32.9 | Not Active | > 1680 | inactive | 40700 | 14200 | Not Active |  |  |  |  | IC50 (Candida albicans): Not Active
O=C(O)c1cn(C2CC2)c2cc(N3CCNCC3)c(F)cc2c1=O [CIPROFLOXACIN] |  |  |  |  |  |  |  |  |  |  |  |  |  |  |  |  |  |  | IC50 [4, 11]: 1270 nM
C[C@@H]1[C@H](O)[C@@H](C)/C=C/C=C/C=C/C=C/C=C/C=C/C=C/[C@H](O[C@@H]2O[C@H](C)[C@@H](O)[C@H](N)[C@@H]2O)C[C@@H]2O[C@](O)(C[C@@H](O)C[C@@H](O)[C@H](O)CC[C@@H](O)C[C@@H](O)CC(=O)O[C@H]1C)C[C@H](O)[C@H]2C(=O)O [AMPHOTERICIN B] |  |  | 780 |  | 370 |  |  |  |  |  |  |  | 850 |  | 400 |  |  |  | IC50 (Aspergillus fumigatus; [12]): 1120 nM; IC50 (Nakaseomyces glabratus; Nakaseomyces glabratus, ATCC 90030, read-out: IC50): 460 nM
C[C@H]1[C@@H](OCC(O)CO[C@H]2O[C@@H]3O[C@@]4(C)CC[C@H]5[C@H](C)CC[C@@H]([C@H]2C)[C@@]35OO4)O[C@@H]2O[C@@]3(C)CC[C@H]4[C@H](C)CC[C@@H]1[C@@]24OO3 (some centres not stated) | 100 | Not Active | 320 | 3.8 | 800 | 34 | Not Active | 11.2 | Not Active |  |  | 12800 | 400 | Not Active | 47900 | Not Active | 5600 | 260 | IC50 (BT-549; [13]): 480 nM; IC50 (SK-MEL; [14]): 8000 nM; CC50 at 48 h [8]: 150 nM
CCN(CC)CCCC(C)Nc1ccnc2cc(Cl)ccc12 (configuration not stated) [CHLOROQUINE] |  |  |  |  |  |  |  |  |  | > 14900 |  |  |  |  |  |  |  |  | 
CC1=CO[C@@H]2O[C@]3(C)CC[C@H]4[C@H](C)CC[C@@H]1[C@@]24OO3 [ANHYDRODIHYDROARTEMISININ] | > 70 | Not Active | 300 | 25.5 |  | > 113 |  | 15.8 | Not Active | > 1790 | inactive | 30000 | 56300 | Not Active |  |  |  |  | IC50 (Candida albicans): Not Active; IC50 [4, 11]: 56300 nM
N=C(N)c1ccc(OCCCCCOc2ccc(C(=N)N)cc2)cc1 [PENTAMIDINE] |  |  |  |  |  |  |  |  |  |  |  | 2800 |  |  | 6400 |  |  |  | 
C[C@H]1[C@@H](OC/C=C\CO[C@H]2O[C@@H]3O[C@@]4(C)CC[C@H]5[C@H](C)CC[C@@H]([C@H]2C)[C@@]35OO4)O[C@@H]2O[C@@]3(C)CC[C@H]4[C@H](C)CC[C@@H]1[C@@]24OO3 | 116 | Not Active | 24200 | 6.1 |  | 113 | Not Active | 6.3 | Not Active |  | inactive |  |  |  |  | Not Active | 180 | 320 | IC50 (Escherichia coli): Not Active; IC50 (BT-549; [13]): 1530 nM; IC50 (Pseudomonas aeruginosa): Not Active; IC50 (Candida albicans): Not Active; IC50 (SK-MEL; sk-mel): Not Active; TC50 [8]: Non-toxic; IC50 (Leishmania donovani): Not Active
CC(=O)O[C@H]1C(=O)[C@@]2(C)[C@H]([C@H](OC(=O)c3ccccc3)[C@]3(O)C[C@H](OC(=O)[C@H](O)[C@@H](NC(=O)c4ccccc4)c4ccccc4)C(C)=C1C3(C)C)[C@]1(OC(C)=O)CO[C@@H]1C[C@@H]2O [PACLITAXEL] |  |  |  |  |  |  |  |  |  |  |  |  |  |  |  |  | 530 |  | IC50 (SK-MEL; [14]): 4100 nM; CC50 at 48 h [8]: 4390 nM
C=C[C@@H](CO[C@H]1O[C@@H]2O[C@@]3(C)CC[C@H]4[C@H](C)CC[C@@H]([C@H]1C)[C@@]24OO3)O[C@H]1O[C@@H]2O[C@@]3(C)CC[C@H]4[C@H](C)CC[C@@H]([C@H]1C)[C@@]24OO3 | 30 |  | 6440 | 25.8 | 1450 | 32 | Not Active | 24.2 | Not Active |  |  | 20900 |  |  | 62800 | Not Active | 430 | 270 | IC50 (Escherichia coli): Not Active; IC50 (BT-549; [13]): 2580 nM; IC50 (Aspergillus fumigatus; [12]): 16100 nM; IC50 (Pseudomonas aeruginosa): Not Active; IC50 (SK-MEL; [14]): 12900 nM; CC50 at 48 h [8]: > 16100 nM
C[C@H]1[C@@H](OCC(CO[C@H]2O[C@@H]3O[C@@]4(C)CC[C@H]5[C@H](C)CC[C@@H]([C@H]2C)[C@@]35OO4)OS(C)(=O)=O)O[C@@H]2O[C@@]3(C)CC[C@H]4[C@H](C)CC[C@@H]1[C@@]24OO3 (some centres not stated) | 542 | Not Active | 1420 | 11.8 | 4270 | 542 | Not Active | 11.8 | Not Active | 6400 |  | 22800 |  |  | 55500 | Not Active | 2130 | 280 | IC50 (Escherichia coli): Not Active; IC50 (BT-549; bt-549): Not Active; IC50 (Pseudomonas aeruginosa): Not Active; IC50 (SK-MEL; sk-mel): Not Active; TC50 [8]: Non-toxic
